High-throughput results deposited in PubChem BioAssay by Broad Institute.
Cneo AK release: Cryptococcus neoformans cell lysis inducers, primary screen, AK release luminescence, single concentration; C. neoformans lysis, adenylate kinase release luminescence, 4 h; normalised: neutral wells 0, clomiphene wells 100; lysis activity, % at 15 µM; hit rate 0.2% among 360,000; AID 651654, 2012;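 active = mean lysis activity across replicates of at least 80%, whatever share of replicates individually reach that level; inactive = mean lysis activity below 80%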
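Test system: log-phase Cryptococcus neoformans yeast cells. Input: 5 × 10^6 yeast cells/mL. Medium: fresh YPD growth medium. Doses: single dose. Incubation: static 4 h at 37 °C with compound, 1 h detection. Measured by: luminescent adenylate kinase detection reagent. Read-out: signal increase indicating cell lysis. Benchmarks: Clomiphene.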
RAD54 branch: inhibitors of human RAD54 branch migration, primary screen, biochemical, fluorescence, single point; RAD54 Holliday junction branch migration, FAM/BHQ fluorescence; inhibition, % at 10.4 µM; hit rate 0.14% among 360,000; AID 602329, 2012;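 active = mean normalized replicate activity at least 40 and at least half of replicates scoring 40 or more; inconclusive = only one of the two criteria met; inactive = mean below 40 and under half of replicates reaching 40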;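 also: inhibitors cause a drop in the FAM fluorescence signal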
Target sequence (Q92698 whole entry, looked up): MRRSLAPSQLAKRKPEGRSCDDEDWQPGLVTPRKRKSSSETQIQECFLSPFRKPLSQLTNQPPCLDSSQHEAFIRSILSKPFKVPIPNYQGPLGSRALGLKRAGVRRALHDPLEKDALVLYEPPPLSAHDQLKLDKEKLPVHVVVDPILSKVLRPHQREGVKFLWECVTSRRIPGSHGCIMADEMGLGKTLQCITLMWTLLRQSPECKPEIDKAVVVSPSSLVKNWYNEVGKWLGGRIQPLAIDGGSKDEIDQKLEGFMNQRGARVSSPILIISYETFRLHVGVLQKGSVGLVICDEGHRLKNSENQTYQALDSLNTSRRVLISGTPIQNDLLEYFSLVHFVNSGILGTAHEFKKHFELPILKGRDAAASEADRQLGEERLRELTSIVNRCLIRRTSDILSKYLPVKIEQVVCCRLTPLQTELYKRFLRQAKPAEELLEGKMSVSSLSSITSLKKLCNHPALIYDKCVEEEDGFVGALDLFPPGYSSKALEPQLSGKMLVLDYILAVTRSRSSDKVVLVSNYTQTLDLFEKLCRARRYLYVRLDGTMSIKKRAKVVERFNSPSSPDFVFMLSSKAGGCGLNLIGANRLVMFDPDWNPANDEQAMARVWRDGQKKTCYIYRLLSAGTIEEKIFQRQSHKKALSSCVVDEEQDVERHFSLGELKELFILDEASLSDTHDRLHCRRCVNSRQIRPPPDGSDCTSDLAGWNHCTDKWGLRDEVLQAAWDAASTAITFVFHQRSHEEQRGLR
RAD52 anneal inh: RAD52 DNA annealing inhibitors, primary screen, biochemical, FRET, single point, set 2; recombinant RAD52 DNA annealing, FRET fluorescence; inhibition, % at 18.7 µM; hit rate 0.46% among 360,000;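 active = every replicate showing at least 50% inhibition; inconclusive = mean inhibition at least 50% but not in every replicate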
rRNA inh HTS: reduced GFP signal of wild-type E. coli, primary screen, bacterial rRNA inhibitor project, GFP/RFP fluorescence, OD600, single point; E. coli WT GFP vs humanized-ribosome RFP mutants, 24 h; stronger effect = lower value; DMSO median 0, no signal -100; GFP signal change (wild-type ribosome), % (test concentration not listed); hit rate 1.6% among 350,000;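 active = significant combined selectivity score with lowered wild-type GFP, culture density cut under 30%, mutant RFP and density less affected; inactive = any of these conditions unmet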
PglD DTNB: C. jejuni PglD acetyltransferase inhibitors, primary screen, biochemical, DTNB colorimetric, single point. purified PglD enzyme, DTNB colorimetric CoA detection. inhibition, % at 12.5 µM. hit rate 0.098% among 360,000; in the data active = inhibition above about 16%, passing the limit was not always enough; inconclusive = no clear call, values can overlap the other calls
DNA binder FP: DNA-binding compounds via dye displacement, dose response, artefact control for RAD52 inhibitor project, biochemical, fluorescence polarization, cherry-pick. AID 652128, 2013. AC50, µM. Salmon sperm DNA/acridine orange FP displacement. shares compounds with RAD52 anneal inh. hit rate 8% among 1,000;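 active = fitted half-maximal concentration for signal loss at or below twice the highest dose tested, in every separate run, actives reach about 64 µM in these data; inconclusive = runs disagree, or flat partial signal loss, or poor fit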
Numbers stand for hits; - = inactive; ? = inconclusive; . = no result shown; ! = a repeat was not active. This is a sample that favours compounds with a hit; in the whole collection about 1.9% have one here.

SMILES	Cneo AK release	RAD54 branch	RAD52 anneal inh	rRNA inh HTS	PglD DTNB	DNA binder FP
CS(=O)(=O)Nc1ccc2c(c1)[C@H]1C[C@H](CC(=O)NC3CCCCC3)O[C@@H](CO)[C@H]1O2	-	-	-	-	-	.
CCN(CC)CCn1c2ccccc2c2nc3ccccc3nc21	-	106	89	-	-	-
Cc1ccccc1S(=O)(=O)N1C[C@H]2CON(C)[C@H]2C[C@H]1c1cccc(N2CCOCC2)c1	-	-	-	-	-	.
CN(C)CCCN(C(=O)c1ccc(S(=O)(=O)N2CCc3ccccc3C2)cc1)c1nc2c(F)cc(F)cc2s1	-	-	.	.	-	.
CCN(CC)CCN1C(=O)/C(=C\c2ccc(Cl)c([N+](=O)[O-])c2)SC1=Nc1ccc(OC)cc1	-	-	80.3	-	-	-
Cc1ccc2c(c1)c1c3n2CCN(CC(O)CNC(C)C)C3CCC1 (stereo not given)	-	?	82.4	-	-	-
Nc1ccccc1O	-	-	.	.	-	.
CCN(CC)CCn1c2ccccc2c2n[nH]c(=S)nc21	-	-	73	-	-	-
CN1CCN(C2CCN(Cc3ccc(O)c4ncccc34)CC2)CC1	-	-	91.8	-	-	-
CC(NC(=O)CCc1ccccc1)c1ccc2c(c1)OCO2 (stereo not given)	-	-	108.3	-	-	-
C[C@H](CO)N1C[C@H](C)[C@H](CN(C)C(=O)Nc2ccccc2)Oc2c(NC(=O)c3ccncc3)cccc2C1=O	-	-	-	-	-	.
CCc1ncc(/C=C2\C(=O)Nc3ccccc32)[nH]1	-	-	-	-	-	.
CCOc1cccc2sc(N(CCN(C)C)C(=O)c3cc4ccccc4cc3OC)nc12	-	-	64.4	-	-	-
Cc1cccc2sc(N(CCCN(C)C)C(=O)c3ccc(Cl)s3)nc12	-	-	56.5	-	-	-
CO[C@@H]1CN(C)C(=O)c2cc(NC(=O)CC(F)(F)F)ccc2OC[C@H](C)N(C(=O)C2CC2)C[C@@H]1C	.	.	.	-	.	.
Cc1ccc2sc(N(CCCN(C)C)C(=O)c3ccc(S(=O)(=O)N(C)Cc4ccccc4)cc3)nc2c1C	-	-	59.6	-	-	-
CC(=O)c1cccc(NS(=O)(=O)c2ccc(C(=O)Nc3ccccc3)cc2)c1	-	-	-	-	-	.
CCCCOc1cc(C(=O)OCCN(CC)CC)ccc1N	-	-	84.8!	-	-	-
CC[C@@]1(C(=O)OC)N[C@H](CN(C)C(=O)Nc2ccc(C(F)(F)F)cc2)[C@@H]2C(=O)N(C)C(=O)[C@@H]21	-	-	-	-	-	.
O=C(NC(=S)Nc1ccccc1N1CCCC1)c1cccs1	-	-	-	-	-	.
CN(C)c1ccc(C(CN)c2c[nH]c3ccccc23)cc1 (stereo not given)	-	-	84.1	-	-	-
CCN(CC)CCOC(=O)c1ccc(N/C=C(/C#N)c2nc(-c3ccc(OC)c(OC)c3)cs2)cc1	.	.	70.3	-	.	-
CC(C)NC(=O)N(C)C[C@H]1Oc2ccc(NS(=O)(=O)c3ccccc3)cc2CC(=O)N([C@@H](C)CO)C[C@H]1C	-	-	-	-	-	.
CC(C)C[C@@H]1COCc2cn(nn2)CC[C@H](Cc2ccc(-c3ccccc3)cc2)C(=O)N1	.	.	.	-	.	.
COc1cccc([C@@H]2CC=C(C(=O)O)[C@H](c3ccccc3)N2S(=O)(=O)c2ccc(C)cc2)c1	-	-	-	-	-	.
SMILES	Cneo AK release	RAD54 branch	RAD52 anneal inh	rRNA inh HTS	PglD DTNB	DNA binder FP
CCN1Cc2cc(C(=O)NCCN3CCCC3)nc(-c3cccc(C4=CCCC4)c3)c2[C@H]1CCO	.	.	.	-	.	.
Cn1c(-c2csc(-c3cccc(C(F)(F)F)c3)n2)n[nH]c1=S	.	.	96.1	-	.	-
CC(=O)Nc1cccc(-c2cc(N3CCN(CCO)CC3)n3nccc3n2)c1	-	-	56.7	-	-	-
COc1cc(/C=N/Nc2snc(SC)c2C#N)cc(OC)c1OC	-	-	.	.	-	.
CCOC(=O)c1c(C)nc2ccc(Cl)cc2c1-c1ccccc1	.	.	-	-	.	.
c1ccc(CNc2ncnc3ccccc23)cc1	-	-	-	.	-	.
CC(C)NC(=O)Nc1cccc2c1O[C@@H](CN(C)S(C)(=O)=O)[C@H](C)CN(C)C2=O	.	.	.	-	.	.
O=S(=O)(c1ccc(-c2ccccc2)cc1)N1CCN(Cc2cccc(OCCO)c2)CC1	-	.	-	.	.	.
CCOc1cccc2sc(N(CCCN(C)C)C(=O)c3ccc(S(=O)(=O)N(CC)Cc4ccccc4)cc3)nc12	-	-	65.0	-	-	-
COc1cc2nc(N(CCCN(C)C)C(=O)c3ccc(C(=O)c4ccccc4)cc3)sc2cc1OC	-	-	71.6	-	-	-
CCOc1cccc2sc(N(CCCN(C)C)C(=O)c3ccc(C(=O)c4ccccc4)cc3)nc12	-	-	51.5	-	-	-
COc1ccc(NC(=O)N(C)C[C@H]2Oc3ccc(NS(=O)(=O)c4cn(C)cn4)cc3CC(=O)N([C@@H](C)CO)C[C@H]2C)cc1	-	-	-	-	-	.
COc1cc(-c2cnc3c(NC=O)cc(-c4ccc(N5CCN(C)CC5)cc4)cn23)cc(OC)c1OC	-	-	70.0	-	-	-
O=C(Nc1cc(F)ccc1F)N1CCCCN2[C@H](CO)[C@H](c3ccc(C4=CCCCC4)cc3)[C@H]2C1	.	.	.	-	.	.
CCN(CC)CCOC(=O)c1ccc(Cl)cc1	-	-	.	.	-	.
COc1cc(C(C[N+](=O)[O-])c2c(N)n(C)c(=O)n(C)c2=O)ccc1O (stereo not given)	.	.	-	-	.	.
O=C1c2cccc(NCCNCCO)c2C(=O)c2cccc(NCCNCCO)c21	.	.	63.2	-	.	4.04µM
CC1(C)Nc2cccc3cccc(c23)N1	-	-	65.4	-	-	-
Cc1cc(-n2c(C)c3c(C)nnc(C)c3c2C)ccc1N	.	.	65.9	.	.	-
CCN(Cc1ccccc1)S(=O)(=O)c1ccc(C(=O)N(CCCN(C)C)c2nc3cc(C)cc(C)c3s2)cc1	-	-	-	-	-	-
c1ccc2c(NCCCN3CCOCC3)c3ccccc3nc2c1	.	.	93	-	.	33µM
COc1ccccc1C(=O)Nc1ccc2c(c1)OCCO2	-	-	.	.	-	.
